The source of these data is ChEMBL document CHEMBL4622968, “Discovery of [1,2,4]triazolo[4,3-a]pyridines as potent Smoothened inhibitors targeting the Hedgehog pathway with improved antitumor activity in vivo” (Bioorg Med Chem, 2020).

Activity calls are given as the source filed them. The rule behind the calls is not given here. Where only a bound is given, the exact number is not on record here.

The test system of data set [1] is MDA-MB-231. In words: Antiproliferation activity against human MDA-MB-231 cells assessed as reduction in cell viability incubated for 72 hrs measured after 4 hrs by MTT assay. Format: functional, cell-based. Summed up: (§1)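 MTT assay. Cells were plated overnight and exposed to a range of concentrations for 72 h. MTT was then added for 4 h and absorbance read at 570 nm. Inhibition% = [(control − compound)/(control − blank)] × 100. IC50 was fitted from the curves. Mean ± S.D. of 3–5 separate experiments. RPMI 1640 + 10% FBS; MCF10A in DMEM/F12 with 5% horse serum, EGF, hydrocortisone, insulin and cholera toxin.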
(In general: Tetrazolium dyes change colour on reduction, which living cells bring about.)

The subject of data set [2] is MDA-MB-468. In words: Induction of cell cycle arrest in human MDA-MB-468 cells assessed as cell accumulation at S phase at 28 uM incubated for 48 hrs by propidium iodide staining-based flow cytometric analysis (reference value: 34.20 %). Format: functional. Summed up: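 Cells were seeded at 1.2×10^5 per well and treated for 48 h (MDA-MB-468: 14, 28, 56 μM). Cells were fixed in 75% ethanol at −20 °C overnight, stained with PI and analysed by flow cytometry. Mean ± S.D. of three independent experiments versus DMSO.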
(In general: A flow cytometer gives signals particle by particle.)

Data set [3] is described as follows: Acute toxicity in Kunming mouse assessed as mortality at 3008 mg/kg, ig observed for 14 days relative to control. Format: organism-based. To be noted: in vivo, po, read-out: Activity. Summed up:
(§2)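 Kunming mice, groups of 5 female and 5 male per dose, dosed once by gavage at graded doses; mortality recorded over 14 days as dead/treated and percent. LD50 derived by improved Karber's method: LD50 = lg^-1[xm − i(ΣP − 0.5)], xm log of maximal dose, i log ratio of neighbouring doses; 95% confidence intervals given.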

Data set [4] concerns MDA-MB-468. Kind of data set: Induction of apoptosis in human MDA-MB-468 cells assessed as early apoptotic cells at 56 uM incubated for 48 hrs by annexin-V-FITC staining based flow cytometric method (reference value: 2.00 %). The class given is functional.
For data set [5], the target named is T1, Protein smoothened (Homo sapiens, UniProt Q99835). In words: Binding affinity to recombinant human Smo receptor assessed as dissociation constant at equilibrium by SPR analysis. In general terms: In SPR one partner is held on a chip, and binding of the other changes the refractive index at the surface.
T1 sequence (Q99835 whole entry): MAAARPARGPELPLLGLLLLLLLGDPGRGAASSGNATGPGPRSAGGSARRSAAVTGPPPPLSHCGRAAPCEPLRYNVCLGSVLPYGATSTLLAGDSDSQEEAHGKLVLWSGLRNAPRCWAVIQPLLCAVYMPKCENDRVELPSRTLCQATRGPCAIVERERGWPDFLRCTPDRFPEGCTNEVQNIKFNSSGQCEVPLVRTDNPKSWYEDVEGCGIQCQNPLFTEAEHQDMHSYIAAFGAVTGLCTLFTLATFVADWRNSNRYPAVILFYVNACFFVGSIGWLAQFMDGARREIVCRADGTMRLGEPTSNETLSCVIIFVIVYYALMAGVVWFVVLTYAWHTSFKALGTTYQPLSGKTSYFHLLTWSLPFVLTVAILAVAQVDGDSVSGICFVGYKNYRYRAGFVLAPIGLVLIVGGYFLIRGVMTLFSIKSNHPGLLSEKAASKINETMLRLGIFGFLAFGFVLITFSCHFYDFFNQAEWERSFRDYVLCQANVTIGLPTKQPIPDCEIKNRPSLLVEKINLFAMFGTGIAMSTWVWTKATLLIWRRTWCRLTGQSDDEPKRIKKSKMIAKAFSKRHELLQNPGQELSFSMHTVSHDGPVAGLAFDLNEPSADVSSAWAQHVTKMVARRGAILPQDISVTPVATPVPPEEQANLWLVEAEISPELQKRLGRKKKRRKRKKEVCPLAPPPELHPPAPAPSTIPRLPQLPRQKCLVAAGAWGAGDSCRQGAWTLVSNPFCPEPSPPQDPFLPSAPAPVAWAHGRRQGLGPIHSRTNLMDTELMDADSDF
Data set [6] has as its system MDA-MB-231. Kind of data set: Induction of cell cycle arrest in human MDA-MB-231 cells assessed as cell accumulation at G0/G1 phase incubated for 48 hrs by propidium iodide staining-based flow cytometric analysis. Format: functional.
Data set [7] relates to MDA-MB-231. In words: Induction of apoptosis in human MDA-MB-231 cells assessed as increase in apoptosis incubated for 48 hrs by annexin-V-FITC/PI staining based flow cytometric method. The class given is functional, cell-based.
The species named for a further data set is Mus musculus. Kind of data set: Inhibition of SAG-induced hedgehog pathway in mouse NIH/3T3 cells assessed as inhibition of Smo localization to primary cilia pretreated with SAG for 6 hrs followed by incubating for 24 hrs by confocal laser-scanning microscopy. Format: cell-based. Summed up:
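NIH3T3 cells in DMEM + 10% FBS were seeded at 2×10^4 per well on chamber slides for 24 h. They were stimulated with SAG (200 nM) for 6 h, then exposed to compound for 24 h. Cells were fixed in 4% paraformaldehyde and permeabilized with 0.1% Triton. Acetylated α-tubulin and Smo were immunostained and imaged by confocal microscopy.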

A further data set has as its system A549. Kind of data set: Antiproliferation activity against human A549 cells assessed as reduction in cell viability incubated for 72 hrs by MTT assay. To be noted: A549, 72 h. Format: functional, cell-based. Summed up:
as §1

Data set [8] concerns MDA-MB-468. Kind of data set: Induction of apoptosis in human MDA-MB-468 cells assessed as live cells at 14 uM incubated for 48 hrs by annexin-V-FITC staining based flow cytometric method (reference value: 98.5 %). Format: functional.
A short description of data set [9]: Acute toxicity in Kunming mouse assessed as lethality through intragastric administration observed for 14 days. As to conditions: in vivo, po. Summed up:
as §2

The subject of another data set is MCF-10A. In words: Cytotoxicity against human MCF10A cells assessed as cell viability incubated for 72 hrs measured by MTT assay. The class given is cell-based. An outline of the steps: as §1
For data set [10], the system named is MDA-MB-231. In words: Induction of apoptosis in human MDA-MB-231 cells assessed as increase in Bax protein expression level incubated for 1 hr by Western blot analysis. Format: functional, cell-based.
The subject of data set [11] is MDA-MB-468. In words: Induction of apoptosis in human MDA-MB-468 cells assessed as early apoptotic cells at 28 uM incubated for 48 hrs by annexin-V-FITC staining based flow cytometric method (reference value: 2.00 %). Format: functional.
Data set [12] concerns the target T1, Protein smoothened. In words: Binding affinity to recombinant human Smo receptor assessed as maximum response at equilibrium by SPR analysis. Summed up: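 Surface plasmon resonance with recombinant Smo protein, run in PBS at a flow rate of 2 μL/s and 4 °C. Analytes were injected at 2.5, 5 and 10 μM. The chip was regenerated with 0.5% SDS:glycine-HCl pH 2.0 (1:1). ka, kd, Rmax, KA and KD came from a global fit of the sensorgrams.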

In a further data set the test system is T47D. Kind of data set: Antiproliferation activity against human T47D cells assessed as reduction in cell viability incubated for 72 hr by MTT assay. The class given is functional, cell-based. An outline of the steps: as §1
For another data set, the system named is AN3-CA. Kind of data set: Antiproliferation activity against human AN3CA cells assessed as reduction in cell viability incubated for 72 hr by MTT assay. The class given is functional, cell-based. Summed up:
as §1

The nature of data set [13]: Toxicity in BALB/c mouse xenografted with human MDA-MB-468 cells assessed as body weight at 80 to 100 mg/kg, ig measured every day for 21 day. Format: organism-based. To be noted: in vivo, po, 504 h. An outline of the steps: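 Female BALB/c nude mice, 6–8 weeks, given 1.0×10^7 MDA-MB-468 cells s.c. in right posterior flank; at 100 mm3 tumours, randomized into groups of five. Daily gavage at 80 or 100 mg/kg in saline with 0.1% Tween 80, or vehicle alone; body weight recorded daily, tumour volume every 2 days; sacrificed day 21.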

Data set [14] has as its system MDA-MB-468. Kind of data set: Inhibition of hedgehog pathway in human MDA-MB-468 cells assessed as decrease in Smo protein levels in cilia at 28 uM incubated for 24 hrs by immunostaining based confocal microscopic analysis. Format: cell-based. An outline of the steps: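 MDA-MB-468 cells were treated at 28 μM for 24 h with or without SAG. Cilia were immunostained for acetylated α-tubulin and Smo and imaged by confocal microscopy. Comparisons were made against DMSO and against SAG alone.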

For data set [15], the target named is T1, Protein smoothened. In words: Displacement of BODIPY-Cyclopamine from wild type Smo receptor (unknown origin) expressed in HEK293 cells incubated for 12 hrs by Hoechst 33342 based fluorescence microscopic method. Format: cell-based. An outline of the steps:
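HEK293 cells were transiently transfected in triplicate with a wild-type Smo plasmid, with expression confirmed by western blot. Cells were loaded with BODIPY-cyclopamine, then given unlabelled cyclopamine (25 μM) or test compound (1 or 25 μM) for 12 h at 37 °C. Nuclei were counterstained with Hoechst 33342. Green fluorescence was imaged by fluorescence microscopy.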

The nature of data set [16]: Acute toxicity in Kunming mouse assessed as mortality at 3965 mg/kg, ig observed for 14 days relative to control. The class given is organism-based. To be noted: in vivo, po, read-out: Activity. Summed up: as §2
The test system of data set [17] is MDA-MB-468. Kind of data set: Induction of apoptosis in human MDA-MB-468 cells assessed as live cells at 56 uM incubated for 48 hrs by annexin-V-FITC staining based flow cytometric method (reference value: 98.5 %). The class given is functional.
Data set [18] has as its system MDA-MB-468. Kind of data set: Induction of apoptosis in human MDA-MB-468 cells assessed as live cells at 28 uM incubated for 48 hrs by annexin-V-FITC staining based flow cytometric method (reference value: 98.5 %). Format: functional.
Data set [19] has as its system MDA-MB-468. Kind of data set: Induction of apoptosis in human MDA-MB-468 cells assessed as early apoptotic cells at 14 uM incubated for 48 hrs by annexin-V-FITC staining based flow cytometric method (reference value: 2.00 %). Format: functional.

In general, IC50 refers to the concentration at which inhibition is half-maximal. The term Kd denotes the concentration at which binding is half-saturated. A word on the LD50: it is the dose expected to kill half of the subjects tested. Take `O=C(Nc1ccc(Cl)c(-c2nnc3c(Cl)cccn23)c1)c1ccc(Cl)nc1Cl`: the IC50 in the data set with MDA-MB-231 [1] was 29.5 µM; with A549, 64.9 µM; in the data set with MCF-10A it was over 100 µM; in the data set on T47D, 42.3 µM; in the data set on AN3-CA it was 44.5 µM. The Activity with MDA-MB-468 [2] is 39%; in the data set on MDA-MB-468 [4] it was 6.53%; with MDA-MB-231 [6] it was “Dose-dependent effect”; in the data set with MDA-MB-231 [7], “Dose-dependent effect”; with MDA-MB-468 [8] it was 74.84%; with MDA-MB-468 [11] it was 7.71%. Moreover, the Activity result in [13] is “Non-Toxic”; on Protein smoothened [15], “Dose-dependent effect”; in the data set on MDA-MB-468 [17] it was 60.3%; with MDA-MB-468 [18], 67.8%; in the data set with MDA-MB-468 [19], 8.63%. Moreover, the mortality at 336 h in [3] amounted to 10%; in [16], 50%. For the same compound, the Kd at Protein smoothened [5] amounted to 0.0103 µM. The inhibition entry in the data set listed under Mus musculus and in the data set with MDA-MB-468 [14] was “Active” each time. The LD50 at 336 h in [9] is 3880 mg/kg. The outcome in the data set with MDA-MB-231 [10] was Active. Also, the Rmax on Protein smoothened [12] came to 90.5 RU.
